In ChEMBL document CHEMBL1154676, “Synthetic mRNA splicing modulator compounds with in vivo antitumor activity” (J Med Chem, 2009):
Activity calls are given as the source filed them. No cut-off for these calls is given here.

Tests used:
WiDr = experiment: Cytotoxicity against human WiDr cells after 72 hrs by XTT assay; format: functional, cell-based
Summary of the method: (§1)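 Cells grown at 37 °C, 5% CO2; HFF in DMEM with 10% FBS, PrEC in prostate epithelial growth medium. Adherent lines seeded overnight, suspension lines same day; compounds diluted from DMSO stocks into media at various final concentrations, 72 h exposure. XTT reagent added 4 h, absorbance 490 nm (reference 690 nm). Growth as % of vehicle; IC50 from sigmoidal dose-response fit; mean ± SEM, three independent experiments.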

[1] = Cytotoxicity against human JeKo1 cells after 72 hrs by XTT assay; format: functional, cell-based; details: JeKo-1, 72 h; summary of the method: as §1
PC-3 = experiment: Cytotoxicity against human PC3 cells after 72 hrs by XTT assay; format: functional, cell-based; details: PC-3, 72 h; summary of the method: as §1
JVM-2 = experiment: Cytotoxicity against human JVM2 cells after 72 hrs by XTT assay; format: functional, cell-based; details: JVM-2, 72 h; summary of the method: as §1
JeKo-1 = experiment: Anticancer activity against human JeKo1 cells transplanted in Es-1/SCID mouse assessed as decrease in tumor volume at 50 to 100 mg/kg, iv measured after 25 days; format: functional, organism-based
HeLa [2] = experiment: Anticancer activity in human HeLa cells assessed as aggregation of SC35 and SF3b protein SAP155 at 10 uM after 4 hrs by immunofluorescence analysis; format: functional, cell-based
Summary of the method: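 HeLa cells on glass coverslips exposed 4 h to 10 μM compound in DMSO (DMSO-only control), fixed in cold methanol at −20 °C for 10 min. Stained with anti-SC35 or anti-SAP155 primary (1/100, 1 h, 37 °C), then Alexa Fluor 488 anti-mouse secondary (1/200). Splicing-factor distribution imaged by fluorescence microscopy at 60X.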

HeLa [3] = experiment: Inhibition of spliceosome splicing activity in human HeLa cells assessed as mRNA products at 0.5 to 10 uM by autoradiography; format: cell-based
[4] = Chemical stability in phosphate buffer assessed as half life at pH 7.4 at 37 degC; format: physicochemical

Structure (SMILES)	IC50 (WiDr)	IC50 [1]	IC50 (PC-3)	IC50 (JVM-2)	Activity (JeKo-1)	Activity (HeLa [2])	Activity (HeLa [3])	half-life [4]
CC(/C=C/[C@@H]1C[C@]2(CO2)CC(C)(C)O1)=C\C[C@H]1CC[C@@H](NC(=O)/C=C\[C@H](C)OC(=O)c2ccco2)CC1	0.14 µM	0.14 µM	3.5 µM					
CC(/C=C/[C@@H]1C[C@]2(CO2)CC(C)(C)O1)=C\C[C@H]1CC[C@@H](NC(=O)/C=C\[C@H](C)OC(=O)C2CCOCC2)CC1		0.45 µM	2 µM					
CC(/C=C/[C@@H]1C[C@]2(CO2)CC(C)(C)O1)=C\C[C@H]1CC[C@@H](NC(=O)/C=C\[C@H](C)O)CC1	10 µM	1.6 µM	10 µM	1.5 µM				
CC(/C=C/[C@@H]1C[C@]2(CO2)CC(C)(C)O1)=C\C[C@H]1CC[C@@H](NC(=O)/C=C\[C@H](C)OC(=O)c2cccn2C)CC1	0.39 µM	0.39 µM	4.3 µM					
CC(=O)O[C@@H](C)/C=C\C(=O)N[C@H]1CC[C@@H](C/C=C(C)/C=C/[C@@H]2C[C@]3(CO3)CC(C)(C)O2)CC1		0.1 µM						
COc1cccc(N2CCN(C(=O)O[C@@H](C)/C=C\C(=O)N[C@H]3CC[C@@H](C/C=C(C)/C=C/[C@@H]4C[C@]5(CO5)CC(C)(C)O4)CC3)CC2)c1	> 1.25 µM	> 0.5 µM	> 2.5 µM	> 0.5 µM				
CC(/C=C/[C@@H]1C[C@]2(CO2)CC(C)(C)O1)=C\C[C@H]1CC[C@@H](NC(=O)/C=C\[C@H](C)OC(=O)N2CCN(C)CC2)CC1	> 1.25 µM	> 0.5 µM	> 2.5 µM	> 0.5 µM				
CC(/C=C/[C@@H]1C[C@]2(CO2)CC(C)(C)O1)=C\C[C@H]1CC[C@@H](NC(=O)/C=C\[C@H](C)OC(=O)C2CCN(C)CC2)CC1		> 1 µM	10 µM					
CC(/C=C/[C@@H]1C[C@]2(CO2)CC(C)(C)O1)=C\C[C@H]1CC[C@@H](NC(=O)/C=C\[C@H](C)OC(=O)N2CCN(C3CCCCCC3)CC2)CC1			> 5 µM	> 1 µM				
CC(/C=C/[C@@H]1C[C@](O)(CCl)CC(C)(C)O1)=C\C[C@H]1CC[C@@H](NC(=O)/C=C\[C@H](C)OC(=O)N2CCN(C3CCCCCC3)CC2)CC1	> 1.25 µM		> 5 µM	> 10 µM				
CC(/C=C/[C@@H]1C[C@]2(CO2)CC(C)(C)O1)=C\C[C@H]1CC[C@@H](NC(=O)/C=C\[C@H](C)OC(=O)c2cccnc2)CC1	0.17 µM	0.17 µM	8.1 µM					
CC(/C=C/[C@@H]1C[C@]2(CO2)CC(C)(C)O1)=C\C[C@H]1CC[C@@H](NC(=O)/C=C\[C@H](C)OC(=O)N2CCN(CCO)CC2)CC1	> 1.25 µM	> 0.5 µM	> 2.5 µM	> 0.5 µM				
CC(/C=C/[C@@H]1C[C@]2(CO2)CC(C)(C)O1)=C\C[C@H]1CC[C@@H](NC(=O)/C=C\[C@H](C)OC(=O)C2CCN(c3ccnc(C(F)(F)F)n3)CC2)CC1	> 1 µM	> 1 µM	> 10 µM					
CC(/C=C/[C@@H]1C[C@]2(CO2)CC(C)(C)O1)=C\C[C@H]1OC[C@@H](NC(=O)/C=C\[C@H](C)OC(=O)C(C)C)CO1		0.15 µM			Active	Active	Active	
CC(/C=C/[C@@H]1C[C@]2(CO2)CC(C)(C)O1)=C\C[C@H]1CC[C@@H](NC(=O)/C=C\[C@H](C)OC(=O)c2ccccc2)CC1	0.41 µM	0.41 µM	4.9 µM					
CC(=O)O[C@@H](C)/C=C\C(=O)N[C@@H]1C[C@H](C)[C@H](C/C=C(C)/C=C/[C@H]2O[C@](C)(O)C[C@@]3(CO3)[C@@H]2O)O[C@@H]1C								4 h
